NF-kB expr up: NF-kB expression increase, human neuronal cells; NF-kB reporter expression; active compounds read high; fold change at 12.5 µM; hit rate 1.6% among 190,000; AID 1239; in the data active = fold change above about 3.3
STAT1 activator: increases IFN-gamma driven STAT1 reporter signal | NIH 3T3 STAT1-luciferase reporter, luminescence; 100% = IFN-gamma alone, no compound | activation (% of control), % at 5.5 µM | hit rate 2.6% among 200,000 | AID 932;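 active = activation above the screen-wide mean activation plus 3 SD, cut at about 130% in these data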;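 note: raw ratio to IFN-gamma control signal so 100% means no change and 0% no light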
APP 5'UTR act: activates APP 5'UTR luciferase reporter. SH-SY5Y APP 5'UTR luciferase reporter, luminescence; zero percent = DMSO vehicle wells. activation, % at 2 µM. hit rate 1% among 190,000. AID 1276;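 active = activation above a set limit, based on mean plus 3 SD of controls, cut at about 140% in these data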
FLuc act counter: firefly luciferase counter-screen for stimulation assays | ATPlite luciferase biochemical, luminescence, 10 min; 0 = ATP-free wells, 1 = DMSO control | activation factor at 10 µM | AID 1027 | P08659 | 200,000 tested, under 10 active;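 active = luciferase activation factor, scaled between plate controls, of at least 2 with compound at 10 µM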
Target sequence (P08659 whole entry, looked up): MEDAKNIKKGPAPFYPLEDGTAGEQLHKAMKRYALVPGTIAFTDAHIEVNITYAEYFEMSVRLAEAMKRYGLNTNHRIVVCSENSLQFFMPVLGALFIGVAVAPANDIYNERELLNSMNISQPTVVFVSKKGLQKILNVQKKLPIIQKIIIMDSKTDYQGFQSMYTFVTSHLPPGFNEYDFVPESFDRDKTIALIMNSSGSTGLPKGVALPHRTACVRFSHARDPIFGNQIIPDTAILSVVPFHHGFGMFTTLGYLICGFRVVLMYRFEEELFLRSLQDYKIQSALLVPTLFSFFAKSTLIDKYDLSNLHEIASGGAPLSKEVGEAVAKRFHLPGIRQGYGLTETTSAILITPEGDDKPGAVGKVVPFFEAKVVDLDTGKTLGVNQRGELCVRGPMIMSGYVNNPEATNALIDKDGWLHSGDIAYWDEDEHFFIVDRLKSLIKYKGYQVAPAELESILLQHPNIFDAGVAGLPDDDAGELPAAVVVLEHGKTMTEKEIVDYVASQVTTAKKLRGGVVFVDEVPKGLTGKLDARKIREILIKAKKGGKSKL
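assay system = Luciferase/luciferin detection reagent, cell-free biochemical luciferase assay | also added = ATP substrate | times = 10 min post-reagent at room temperature | measured by = luminescence from luciferase reaction | measure = luciferase activation, seen as luminescence increase over controls | benchmarks = low control with PBS replacing ATP, high control enzyme plus ATP without compound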
FLuc inhib CS: inhibits firefly luciferase, flagging false hits in luciferase inhibition screens | ATPLite firefly luciferase biochemical luminescence, 10 min | P08659 | hit rate 1.5% among 200,000 | inhibition, % at 10 µM | AID 1006;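 active = inhibition above about 50% when tested at 10 µM, limit read from the data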
The depositor's hits bear a star; / = not tested or not shown. Compounds with a hit are over-represented: about 4.1% of the library has one in this group of screens.

SMILES	NF-kB expr up	STAT1 activator	APP 5'UTR act	FLuc act counter	FLuc inhib CS
CCOC(=O)CC(=O)CSc1nc2ccc(C)cc2cc1C#N	8.3*	137*	32	1	4
Nc1ccc2nc(-c3ccc(N)c(Cl)c3)[nH]c2c1	1.4	132*	59	0.5	52*
Cc1ccc(/C=N/Nc2cn[nH]c(=O)n2)o1	1.1	104	-11	1.1	-6
O=C(CN1C(=O)C2CC=CCC2C1=O)Nc1nnc(SCc2ccc(F)cc2)s1 (stereo not drawn)	0.98	107	5	1	1
O=C(COc1ccc([N+](=O)[O-])cc1)NCCC1=CCCCC1	0.95	104	-6	1	-4
O=C(c1cc(-c2ccccc2)on1)N1CCCC1	4.1*	132*	61	0.5	46
COc1ccc(OC)c(Nc2nc(-c3cccs3)cs2)c1	1.1	110	1	1.1	-9
Cc1cc(C=C2C(=O)c3ccccc3C2=O)c(C)n1C	6.3*	96	99	0.6	38
S=c1[nH]ncn1/N=C/c1ccc(Br)cc1	1	106	-9	1	4
O=C(Cc1ccccc1)NCCSC1CCCCC1	1.6	104	21	0.9	5
CCCN(CCC)C(=O)Cn1c(=O)c2ccccc2n2c(=S)sc(-c3ccccc3C)c12	0.75	99	0	1.1	-8
COc1cc(-c2nc3n(n2)C(c2cccc(OC)c2OC)C2=C(CCCC2=O)N3)cc(OC)c1OC (stereo not drawn)	0.71	95	11	1	-4
O=C(Nc1ccc2nn(-c3ccccc3)nc2c1)c1cccs1	1.5	136*	74	1	5
O=C(O)CCC(=O)Nc1ccccc1C(=O)Nc1ccccc1	0.94	100	5	1	-2
CC1=CC(C)(C)N(S(=O)(=O)c2ccc(C)cc2)c2cc(C)ccc21	4.4*	113	-96	1	-4
C=CCNS(=O)(=O)c1cccc2cc(C(=O)O)c(O)cc12	0.83	96	4	1.1	-6
COc1ccc(C(=O)Nc2ccc(S(=O)(=O)Nc3onc(C)c3C)cc2)cc1	1.3	101	-8	0.9	12
O=C(Cc1ccccc1[N+](=O)[O-])NCc1ccc(Cl)cc1Cl	4.4*	131*	98	0.4	59*
Cn1cccc1C(=O)OCc1csc(-c2ccccc2)n1	5.8*	134*	150*	0.4	61*
Oc1ccccc1/C=N/Nc1cccc2cccnc12	12*	90	89	0.6	44
COc1ccc(-c2cc(C(=O)N3CCN(c4ccccn4)CC3)c3ccccc3n2)cc1	1	108	69	0.2	80*
CC(Sc1nc(-c2ccc(F)cc2)cs1)C(=O)N1c2ccccc2CC1C (stereo not drawn)	0.7	83	9	1	-3
COc1cccc(NC(=O)C(=O)NCc2ccncc2)c1	1.2	129*	26	0.9	9
Cc1ccc2c(c1)sc[n+]2Cc1ccccc1	2.1	135*	28	0.9	10
CC(C)CC(C(=O)O)C(C)CC(=O)Nc1ccn(-c2ccccc2)n1 (stereo not drawn)	1.1	108	-18	1	-1
SMILES	NF-kB expr up	STAT1 activator	APP 5'UTR act	FLuc act counter	FLuc inhib CS
CCNCCNC(=O)c1c(O)c2cccc3c2n(c1=O)CCC3	1.2	100	-7	1.1	-7
CCc1ccc(-c2cc(C(=O)N/N=C/c3ccccn3)[nH]n2)cc1	0.97	110	-1	0.6	38
Cc1nc2ccc([N+](=O)[O-])cc2[nH]1	0.95	95	47	1	-2
Cc1ccc(/C=C/c2nc3ccccc3s2)s1	2.5	60	99	0.1	91*
CN(C)c1nc(-c2ccc([N+](=O)[O-])cc2)cs1	2	120	55	1	-2
CCOC(=O)N1CCN(C(=O)CCSc2ccc(C)cc2)CC1	1.3	105	22	1.1	-5
O=C(O)COc1ccccc1/C=N/NC(=O)c1cc(-c2ccc(F)cc2)nc2ccccc12	0.93	99	24	0.4	59*
COc1ccc(Oc2cc(C)c3ccccc3n2)cc1	1.3	96	7	1	-1
CCCCOc1ncnc2c1[nH]c1ccc(OC)cc12	4.4*	137*	69	0.9	11
CC(=O)OCC(=O)Nc1ccc(SC(F)F)cc1	1.1	104	52	0.7	27
Cc1ccc(C(c2nnnn2CC2CCCO2)N2CCN(C(=O)c3ccco3)CC2)cc1 (stereo not drawn)	1.1	93	4	1	-3
O=C(Cn1nnc2ccccc21)C1CC1	0.99	98	12	1	-4
O=C(Nc1ccccc1)C(Cc1ccccc1)NC(=O)C12CC3CC(CC(C3)C1)C2 (stereo not drawn)	1.2	100	6	1.1	-8
Cc1ccccc1OCCN1C(=O)C(=O)c2cccc(C)c21	1.2	101	/	1.1	-7
CC1CC1C(=O)OCc1cc(=O)n2cc(Br)ccc2n1 (stereo not drawn)	2.1	136*	63	0.9	11
CCc1ccc(-c2cc(C(=O)NCc3ccccn3)c3ccccc3n2)cc1	0.85	108	39	0.4	61*
COc1ccc(OC)c(S(=O)(=O)Nc2cccc(C(C)=O)c2)c1	1.1	100	9	1	-3
COc1ccc(C(=O)Nc2ccc(O)cc2C(=O)O)cc1	1	79	-19	0.4	63*
O=C(CSc1ccccc1)Nc1ccc(-c2nc3ccccc3[nH]2)cc1	1.9	131*	93	0.6	38
Cc1cc(NC(=O)COC(=O)C(Cc2ccccc2)NC(=O)c2ccco2)no1 (stereo not drawn)	1.1	95	8	1	-5
O=C(Nc1nc2ccccc2[nH]1)c1cccs1	3.8*	123	166*	0.3	69*
COc1cc(OC)cc(C(=O)/C=C2\Sc3ccccc3N2C)c1	1.8	131*	44	0.8	15
Cc1ccccc1OCC(=O)Nc1nc2ccccc2[nH]1	2.1	136*	114	0.2	84*
CN1CCN(S(=O)(=O)c2cc([N+](=O)[O-])ccc2N2CCCCCC2)CC1	1.1	98	6	1	0
Cc1cc(C)c(-c2csc(NC(=O)c3cc([N+](=O)[O-])ccc3N3CCOCC3)n2)c(C)c1	0.75	96	-15	1	-3
SMILES	NF-kB expr up	STAT1 activator	APP 5'UTR act	FLuc act counter	FLuc inhib CS
COCCNC(=O)/C(C#N)=C/c1ccc2c(c1)OCO2	1.5	99	-9	1	3
O=C(Nc1ccc(Cl)cn1)c1cccc(S(=O)(=O)N2CCOCC2)c1	1	102	-2	1	-2
Clc1ccc(/C=N/Nc2nnc(-c3ncc[nH]3)c3ccccc23)cc1	0.66	114	41	0.3	75*
CCn1ccc(C(=O)N2CCOCC2)n1	1.3	108	11	1	-4
Fc1ccccc1N1CCN(c2ncnc3[nH]ncc23)CC1	3.5*	109	-3	1	-4
CCOc1ccc(-c2nc(CCl)cs2)cc1	3.8*	116	48	0.3	70*
Cc1ccc(OC(=O)c2ccc(S(=O)(=O)N(C)C)cc2)c(-n2nc3ccccc3n2)c1	4.5*	114	85	1	-1

Screening data as filed in PubChem BioAssay.
